Test results taken from ChEMBL document CHEMBL3867451, “Phenolic Metabolites of Dalea ornata Affect Both Survival and Motility of the Human Pathogenic Hookworm Ancylostoma ceylanicum” (J Nat Prod, 2016).

Legend:
[1] = tested on: Ancylostoma ceylanicum; assay: Anthelmintic activity against Ancylostoma ceylanicum isolated from infected Syrian hamster feces assessed as survival rate at 25 ug/ml measured on day 1 relative to control; assay type: functional; conditions: 24 h
[2] = tested on: Ancylostoma ceylanicum; assay: Anthelmintic activity against Ancylostoma ceylanicum isolated from infected Syrian hamster feces assessed as survival rate at 25 ug/ml measured on day 4 relative to control; assay type: functional; conditions: 96 h
[3] = Effect on Syrian hamster splenocytes proliferation assessed as stimulation index by BrdU-incorporation based colorimetric analysis; assay type: ADME, cell-based, Mesocricetus auratus; conditions: splenocyte
Method in brief: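 Hamster spleens dissociated through strainers, red cells lysed, cells washed in RPMI. Plated in triplicate at 10⁵ cells per well with several doses of compound. 1% DMSO served as negative control, concanavalin A as positive control. Proliferation read by colorimetric BrdU incorporation. Index is mean OD450 of compound wells divided by mean OD450 of medium plus 1% DMSO wells, with 1 meaning no effect.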

[4] = tested on: Ancylostoma ceylanicum; assay: Anthelmintic activity against Ancylostoma ceylanicum isolated from infected Syrian hamster feces assessed as survival rate at 25 ug/ml measured on day 5 (reference value: >95%); assay type: functional; conditions: 120 h
[5] = tested on: Ancylostoma ceylanicum; assay: Anthelmintic activity against Ancylostoma ceylanicum isolated from infected Syrian hamster feces assessed as survival rate at 25 ug/ml measured on day 2 relative to control; assay type: functional; conditions: 48 h
[6] = tested on: Ancylostoma ceylanicum; assay: Anthelmintic activity against Ancylostoma ceylanicum isolated from infected Syrian hamster feces assessed as survival rate at 25 ug/ml measured on day 3 relative to control; assay type: functional; conditions: 72 h
[7] = Toxicity in po dosed rat; assay type: organism-based; conditions: in vivo
[8] = tested on: Ancylostoma ceylanicum; assay: Anthelmintic activity against Ancylostoma ceylanicum isolated from infected Syrian hamster feces assessed as motility at 25 ug/ml measured on day 5; assay type: functional
Method in brief: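 Adult worms from hamster intestine washed in RPMI with fungizone (25 μg/mL) and 20× pen/strep, held overnight at 37 °C, 5% CO2 in that medium plus 50% FBS. Compound added from DMSO stock to 1% DMSO final; 1% DMSO negative control. Motility scored on a 0–3 scale, worms stimulated by microscope light and heat and gentle manipulation.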

[9] = tested on: Ancylostoma ceylanicum; assay: Anthelmintic activity against Ancylostoma ceylanicum isolated from infected Syrian hamster feces assessed as mortality at 10 ug/ml measured on day 3 relative to control; assay type: functional; conditions: 72 h

SMILES | survival at 25 µg/mL [1] [%] | survival at 25 µg/mL [2] [%] | Ratio [3] | survival at 25 µg/mL [4] [%] | survival at 25 µg/mL [5] [%] | survival at 25 µg/mL [6] [%] | LD50 [7] [mg/kg] | Activity [8] [%] | mortality at 10 µg/mL [9] [%]
CC(C)=CCC/C(C)=C/Cc1c(O)ccc2c1O[C@H](c1ccc(O)cc1O)CC2=O | 100 | 100 | 0.8 to 1 | 93 | 100 | 100 |  |  | 
COc1ccc2c(c1)O[C@@H]1c3ccc(O)cc3OC[C@H]21 | 100 | 100 | 0.8 to 1 | 100 | 100 | 100 |  |  | 
C=C(C)[C@H]1Cc2c(ccc3c2O[C@@H]2COc4cc(OC)c(OC)cc4[C@@H]2C3=O)O1 [ROTENONE] |  |  |  |  |  |  | 132 to 1500 |  | 
C=CC(C)(C)c1cc([C@@H]2CC(=O)c3c(O)cc(O)c(CC=C(C)C)c3O2)c(O)cc1O | 100 | 100 | 0.8 to 1 | 100 | 100 | 100 |  |  | 
Oc1ccc2c(c1)OC[C@@H]1c3cc4c(cc3O[C@H]21)OCO4 [(+)-MAACKIAIN] | 100 | 80 | 1 | 73 | 93 | 83 |  | 80 | 
C=CC(C)(C)c1cc([C@@H]2CC(=O)c3ccc(O)c(CC=C(C)C)c3O2)c(O)cc1O | 100 | 97 | 0.8 to 1 | 90 | 100 | 100 |  |  | 
COc1cc2c(cc1OC)[C@]1(O)C(=O)c3ccc4c(c3O[C@@H]1CO2)C=CC(C)(C)O4 [TEPHROSIN] | 77 | 0 | 0.8 to 1 | 0 | 3 | 0 |  |  | 100
COc1cc2c(cc1OC)[C@@H]1C(=O)c3ccc4c(c3O[C@@H]1CO2)C=CC(C)(C)O4 [DEGUELIN] | 100 | 0 | 0.8 to 1 | 0 | 50 | 40 |  |  | 
CC(C)=CCc1c(O)ccc2c1O[C@H](c1ccc(O)cc1O)CC2=O | 100 | 80 | 0.8 to 1 | 80 | 100 | 90 |  |  | 
CC(C)=CCc1c(O)cc(O)c2c1O[C@H](c1ccc(O)cc1O)CC2=O [LEACHIANONE G] | 100 | 93 | 0.8 to 1 | 87 | 97 | 93 |  |  | 
CC(C)=CCc1c(O)c(O)cc2c1O[C@H](c1ccc(O)cc1)CC2=O | 100 | 83 | 0.8 | 83 | 97 | 90 |  |  | 
